Results: PMC7265153 (The Journal of infection, 2019)
≈ marks a conversion by molar mass, not a printed value. Where “and” joins values, the source holds several entries; their conditions need not be identical. Equal entries are not always repeated. Where two headings read alike, the source gives them in different places. Where a SMILES comes first, the peptide text is derived from it. Bridges are numbered along the chain shown (N, C = ends). [ ]: non-standard residue; d: D form. The star is where a group is joined. X1 = CC[C@H](C)CCCCC(=O)*; Dab = NCC[C@H](N)C(=O)O

How the values were obtained:
P. aeruginosa [1] = assay type: cell-based; conditions: Pseudomonas aeruginosa
Procedure, shortened: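 Extremely drug-resistant clinical isolates from patients with urinary tract infection. Species identification and susceptibility testing were done by microdilution on the automated breakpoint panel for non-fermenting Gram-negative bacteria. Colistin MIC was determined by microdilution in cation-adjusted Mueller-Hinton broth, with isolates scored susceptible at MIC ≤ 2 mg/L per CLSI.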

XDR P. aeruginosa [2] = assay type: cell-based, Pseudomonas aeruginosa
XDR P. aeruginosa [3] = test: Plasma AUC/MIC, fAUC/MIC of formed colistin and attainment of PK/PD targets; assay type: in vivo, human
XDR P. aeruginosa [4] = assay type: in vivo, human
Acute kidney injury = assay type: in vivo, human; conditions: for AKI at EOT: F (Failure) / AKI at EOT: I (Injury) / AKI at EOT: R (Risk): among patients with AKI
[5] = cited from earlier work
P. aeruginosa [6] = conditions: study performed in Spain; cited from earlier work
MDR-GNB = conditions: cited from earlier work
[7] = in vivo; cited from earlier work
[8] = CMS ≥ 6 million IU/day (n = 12)
[9] = included patients with clinical failure (n = 2)
[10] = all patients, RIFLE class among patients with AKI

In the case of `C[C@@H](O)[C@H]1C(=O)N2C(C(=O)O)=C(S[C@@H]3CN[C@H](C(=O)N(C)C)C3)[C@H](C)[C@H]12` [meropenem], the MIC (P. aeruginosa [1]) is reported as ≥ 8 µg/mL.
In the case of `CC[C@H](C)CCCCC(=O)N[C@@H](CCN)C(=O)N[C@H](C(=O)N[C@@H](CCN)C(=O)N[C@H]1CCNC(=O)[C@H]([C@@H](C)O)NC(=O)[C@H](CCN)NC(=O)[C@H](CCN)NC(=O)[C@H](CC(C)C)NC(=O)[C@@H](CC(C)C)NC(=O)[C@H](CCN)NC1=O)[C@@H](C)O` [colistin] (X1-[Dab]T[Dab][Dab][Dab][dL]L[Dab][Dab]T; lactam 4-C), the MIC50 (XDR P. aeruginosa [2]) is reported as 0.5 µg/mL (≈ 0.428 µM), the MIC90 (XDR P. aeruginosa [2]) is reported as 2 µg/mL (≈ 1.71 µM) and the “patients with microbiological clearance who had reached an AUC/MIC of 60 mg·h/L” value (XDR P. aeruginosa [3]; 7/19 patients) is reported as 36.8%. The “patients with pyelonephritis reaching Css,avg above 2.5 mg/L” value (XDR P. aeruginosa [3]; 9 patients diagnosed with pyelonephritis) was “none of them reached a Css,avg above 2.5 mg/L”, the “patients with pyelonephritis achieving AUC/MIC > 60 mg·h/L” value (XDR P. aeruginosa [3]; 9 patients diagnosed with pyelonephritis, 1 patient) was 11.1% and the “AUC/MIC > 60 mg∙h/L” value (XDR P. aeruginosa [3]; CMS < 3 million IU/day (n = 6)) was 2 (33.3) n (%). For the same compound, the “AUC/MIC > 60 mg∙h/L” value (XDR P. aeruginosa [3]; CMS ≥ 3 million IU/day (n = 9)) was 1 (11.1) n (%), the “AUC/MIC > 60 mg∙h/L” value (XDR P. aeruginosa [3]; [8]) was 5 (41.7) n (%) and the “AUC/MIC > 60 mg∙h/L” value (XDR P. aeruginosa [3]; CMS ≥ 9 million IU/day (n = 6)) was 3 (50) n (%). For the same compound, the “AUC/MIC ≥ 60 mg∙h/L” value (XDR P. aeruginosa [3]; all patients n = 33) was 11 (33.3) n (%), the fAUC/MIC (XDR P. aeruginosa [3]; all patients n = 33, unbound fraction 0.5, mean ± standard deviation, SD) was 30.2 ± 28.2 and the fAUC/MIC (XDR P. aeruginosa [3]; included patients with clinical cure (n = 31), median (interquartile range)) was 21.5 (5.04–124.8). For the same compound, the “Css > 2,5 mg/L” value (XDR P. aeruginosa [3]; [9]) was 1 (50) 1 (50) n (%), the fAUC/MIC (XDR P. aeruginosa [3]; included patients with clinical failure (n = 2), median (interquartile range)) was 47.4 (7.44–87.4) and the “Css > 2,5 mg/L” value (XDR P. aeruginosa [3]; patients treated with colistin alone, clinical cure (n=17)) was 1 (5.9) n (%). The fAUC/MIC (XDR P. aeruginosa [3]; patients treated with colistin alone, clinical cure (n=17), median (interquartile range)) was 16.8 (4.8–81.6), the fAUC/MIC (XDR P. aeruginosa [3]; patients with AKI at EOT (n = 10), median (interquartile range)) was 48.4 (14.4–124.8) and the fAUC/MIC (XDR P. aeruginosa [3]; patients without AKI at EOT (n = 23), median (interquartile range)) was 13.7 (4.8–58.1). For the same compound, the “emergence of colistin-resistant isolates” value (XDR P. aeruginosa [4]; during the next 30 days after treatment) was “no colistin-resistant isolates were detected”, the “Odds ratio (95% CI) of Css for nephrotoxicity at EOT” value (Acute kidney injury; multivariate logistic regression, P = 0.074) was 4.36 (0.86–20) and the “patients with colistin in urine much higher than in plasma” value ([5]; 11 of 12 patients treated with CMS) was 91.7%. For the same compound, the “concentrations of formed colistin in urine” value ([5]; 12 patients treated with CMS, maximum) was “up to 95.4 mg/L”, the “concentrations of formed colistin in plasma” value ([5]; 12 patients treated with CMS, median (IQR <0.2–1.4 mg/L)) was 900 ng/mL and the half-life ([5]; assumed for reaching steady state) was “approximately 14 h”. The “unbound fraction for colistin in human plasma” value ([5]; human plasma) was 0.5, the MIC50/90 values (P. aeruginosa [6]) was 2 µg/mL (≈ 1.71 µM) and the “clinical cure rate in patients diagnosed with UTI” value (MDR-GNB; retrospective study, low-dose colistin) was 83.3%. For the same compound, the “Css,avg associated with a higher risk of AKI at EOT” value [7] was > 2420 ng/mL and the “rate of colistin-associated nephrotoxicity” value [7] was 40–50%.
`NCC[C@H](O)C(=O)N[C@@H]1C[C@H](N)[C@@H](O[C@H]2O[C@H](CN)[C@@H](O)[C@H](O)[C@H]2O)[C@H](O)[C@H]1O[C@H]1O[C@H](CO)[C@@H](O)[C@H](N)[C@H]1O` [amikacin] gave an MIC (P. aeruginosa [1]) of 16 µg/mL (≈ 27.3 µM).
In the case of Colistimethate sodium [CMS], the “Clinical cure in patients with pyelonephritis” value (XDR P. aeruginosa [4]; 9 patients diagnosed with pyelonephritis, six (66.7%) on combined therapy) is reported as “All of them achieved clinical cure”, the Microbiological clearance (XDR P. aeruginosa [4]; 23 patients with microbiological follow up) is reported as 19 (82.6) n (%) and the Clinical cure (XDR P. aeruginosa [4]; CMS < 3 million IU/day (n = 6)) is reported as 6 (100) n (%). For the same compound, the Clinical cure (XDR P. aeruginosa [4]; CMS ≥ 3 million IU/day (n = 9)) was 8 (88.9) n (%), the Clinical cure (XDR P. aeruginosa [4]; [8]) was 11 (91.7) n (%) and the Clinical cure (XDR P. aeruginosa [4]; CMS ≥ 9 million IU/day (n = 6)) was 6 (100) n (%). For the same compound, the Clinical cure (XDR P. aeruginosa [4]; all patients n = 33 (42.4% on combined antibiotic therapy)) was 31 (93.9) n (%), the “AKI at EOT” value (Acute kidney injury; CMS < 3 million IU/day (n = 6)) was 2 (33.3) n (%) and the “AKI at EOT: F (Failure)” value (Acute kidney injury; CMS < 3 million IU/day (n = 6)) was 0 (0) n (%). The “AKI at EOT: I (Injury)” value (Acute kidney injury; CMS < 3 million IU/day (n = 6)) was 1 (50) n (%), the “AKI at EOT: R (Risk)” value (Acute kidney injury; CMS < 3 million IU/day (n = 6)) was 1 (50) n (%) and the “AKI at EOT” value (Acute kidney injury; CMS ≥ 3 million IU/day (n = 9)) was 3 (33.3) n (%). The “AKI at EOT: F (Failure)” value (Acute kidney injury; CMS ≥ 3 million IU/day (n = 9)) was 1 (33.3) n (%), the “AKI at EOT: I (Injury)” value (Acute kidney injury; CMS ≥ 3 million IU/day (n = 9)) was 2 (66.6) n (%) and the “AKI at EOT: R (Risk)” value (Acute kidney injury; CMS ≥ 3 million IU/day (n = 9)) was 0 (0) n (%). For the same compound, the “AKI at EOT” value (Acute kidney injury; [8]) was 4 (33.3) n (%), the “AKI at EOT: F (Failure)” value (Acute kidney injury; [8]) was 0 (0) n (%) and the “AKI at EOT: I (Injury)” value (Acute kidney injury; [8]) was 3 (75) n (%). The “AKI at EOT: R (Risk)” value (Acute kidney injury; [8]) was 1 (25) n (%), the “AKI at EOT” value (Acute kidney injury; CMS ≥ 9 million IU/day (n = 6)) was 1 (16.7) n (%) and the “AKI at EOT: F (Failure)” value (Acute kidney injury; CMS ≥ 9 million IU/day (n = 6)) was 1 (100) n (%). For the same compound, the “AKI at EOT: I (Injury)” value (Acute kidney injury; CMS ≥ 9 million IU/day (n = 6)) was 0 (0) n (%), the “AKI at EOT: R (Risk)” value (Acute kidney injury; CMS ≥ 9 million IU/day (n = 6)) was 0 (0) n (%) and the “AKI at the end of treatment” value (Acute kidney injury; all patients n = 33, RIFLE criteria) was 10 (30.3%) n (%) and 10 (30.3) n (%). For the same compound, the “AKI at the end of treatment: F (Failure)” value (Acute kidney injury; [10]) was 2 (22.2) n (%), the “AKI at the end of treatment: I (Injury)” value (Acute kidney injury; [10]) was 5 (55.5) n (%) and the “AKI at end of treatment” value (Acute kidney injury; included patients with clinical cure (n = 31)) was 9 (29) n (%). The “AKI at end of treatment” value (Acute kidney injury; [9]) was 1 (50) n (%), the “CMS dose eliminated in the urine” value [5] was 60–70% and the “rate of CMS conversion into colistin” value ([5]; young volunteers, single dose of 1 million IU (80 mg) CMS) was 30%. The “CMS excreted in urine” value ([5]; young volunteers, single dose of 1 million IU (80 mg) CMS, on average) was 70%, the Clinical cure (MDR-GNB; 13 patients with UTI caused by XDR P. aeruginosa) was 84.6% and the “rate of clinical cure in UTI caused by MDR-GNB” value (MDR-GNB; recent clinical studies) was 50 to 92%.
Work on `CC(C)(O/N=C(\C(=O)N[C@@H]1C(=O)N2C(C(=O)[O-])=C(C[n+]3ccccc3)CS[C@H]12)c1csc(N)n1)C(=O)O` [ceftazidime] yielded an MIC (P. aeruginosa [1]) of 16 µg/mL (≈ 29.3 µM).
